ChEMBL document CHEMBL3271951, “Synthesis and biological activity of 2- and 4-substituted 6,7-dihydroxy-1,2,3,4-tetrahydroisoquinolines” (1976)

T1: Catechol O-methyltransferase (Rattus norvegicus) (UniProt P22734)
T1 sequence (whole entry): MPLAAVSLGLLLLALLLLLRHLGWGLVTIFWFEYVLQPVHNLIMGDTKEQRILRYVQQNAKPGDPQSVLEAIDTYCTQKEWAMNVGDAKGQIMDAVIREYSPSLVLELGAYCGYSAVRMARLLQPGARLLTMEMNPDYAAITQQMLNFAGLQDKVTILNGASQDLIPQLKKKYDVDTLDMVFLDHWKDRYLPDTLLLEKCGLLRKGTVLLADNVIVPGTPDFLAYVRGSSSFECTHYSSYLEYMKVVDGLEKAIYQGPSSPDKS

B1: Catechol O-methyltransferase (Rattus norvegicus), P22734 (protein)
chain: T1 sequence (whole entry)

Key:
[1] = target: T1, Catechol O-methyltransferase (Rattus norvegicus); assay: Competitive inhibition of Sprague-Dawley rat liver COMT assessed as inhibition of methyl group transformation from SAM to DL-epinephrine-7-14C after 10 mins by scintillation spectrophotometric analysis
Procedure, shortened: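 Partially purified rat liver COMT (calcium phosphate stage). SAM 1.0 mM as methyl donor, Epi-14C 0.05 μCi, epinephrine varied 54-404 μM, 10 min, stopped with borate pH 10.0. Radiolabeled metanephrine and paranephrine extracted with toluene-isoamyl alcohol (3:2) and counted. Reciprocal velocity vs reciprocal epinephrine plots give the inhibition pattern; Ki by Cleland's procedure.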

Mus musculus = assay: Induction of DL-norepinephrine-7-3H release from ARS HA(ICR)f outbred Swiss albino mouse heart assessed as remaining level at 10 mg/kg, sc after 2 hrs relative to control; type: functional; details: route subcutaneous
Procedure, shortened: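 Mice (about 20 g) given 1.0 nmol (5 μCi) Norepi-3H iv by tail vein in isotonic NaCl with heparin. Compound 10 mg/kg sc 1 hr later; saline-injected controls. Hearts removed, homogenized in 10 vol 0.4 N HClO4 and centrifuged; tritium in the supernatant counted. Expressed as % of control, mean of duplicate determinations with five mice each.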

[2] = substrate: CN1CCc2cc(O)c(O)cc2C1; assay: (§1) Activity of Sprague-Dawley rat liver COMT using [14CH3]-SAM as methyl group donor after 10 mins by scintillation spectrophotometric analysis
Procedure, shortened: (§2)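 Rat liver COMT (male Sprague-Dawley, 180-200 g) purified through the calcium phosphate stage, approx 50-fold. Test catechol at 50-500 μM as substrate, SAM 1.0 mM with SAM-14CH3 0.05 μCi, 10 min incubation, stopped with borate buffer pH 10.0. O-methylated product extracted into toluene-isoamyl alcohol (3:2) and counted. Km and Vmax from double-reciprocal plots using Cleland's equations.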

[3] = substrate: CNC[C@H](O)c1ccc(O)c(O)c1; assay: as §1; procedure, shortened: as §2
[4] = substrate: CC1(C)CNCc2cc(O)c(O)cc21; assay: as §1; procedure, shortened: as §2
[5] = substrate: CC1CN(C)Cc2cc(O)c(O)cc21; assay: as §1; procedure, shortened: as §2
[6] = substrate: CN1Cc2cc(O)c(O)cc2C(C)(C)C1; assay: as §1; procedure, shortened: as §2
[7] = substrate: Oc1cc2c(cc1O)CNCC2; assay: as §1; procedure, shortened: as §2

| Molecule | Kis [1] [µM] | Activity (Mus musculus) [%] | also measured |
| --- | --- | --- | --- |
| Br.CN1CCc2cc(O)c(O)cc2C1 | 152 | 104 | – |
| Br.CC1CN(C)Cc2cc(O)c(O)cc21 (centres undefined) | 101 | 107 | – |
| Br.Oc1cc2c(cc1O)CNCC2 | 196 | 63 | – |
| Br.CN1Cc2cc(O)c(O)cc2C(C)(C)C1 | 187 | 115 | – |
| Br.CC1(C)CNCc2cc(O)c(O)cc21 | 259 | 103 | – |
| C[N+]1(C)CCc2cc(O)c(O)cc2C1.[Br-] | 191 | 43 | – |
| B1 | – | – | Km [2]: 670 µM; Vmax [2]: 18.5 nmol/mg/min; Km [3]: 398 µM; Vmax [3]: 19.8 nmol/mg/min; Km [4]: 310 µM; Vmax [4]: 17.4 nmol/mg/min; Km [5]: 754 µM; Vmax [5]: 21.2 nmol/mg/min; Km [6]: 410 µM; Vmax [6]: 12.1 nmol/mg/min; Km [7]: 540 µM; Vmax [7]: 15.5 nmol/mg/min |
